# B1: tRNA (parent)
# chain: GUUCCGUUGGCGUAAUGGUAACGCGUCUCCCUCCUAAGGAGAAGACUGCGGGUUCGAGUCCCGUACGGAACG
# Variants of: B1
# Assay: yeast fitness, log relative to wild type (ln ratio); higher = fitter; tRNA-Arg(CCU), competitive growth, 37 C, 1 M NaCl
# Method in brief: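 A combinatorial tRNA-Arg(CCU) variant library was carried on a HIS3 centromeric plasmid in BY4742 lacking the chromosomal gene, from two independent transformations. Pools grew 4 generations in SC-HIS at 30 °C, then ~6.5 generations (~26.5 h) in SC-HIS 1M NaCl at 37 °C, with three outputs per input. Variants were counted by 125 bp paired-end Illumina sequencing. Fitness is ln of each genotype's generations (OD-scaled log2 output/input frequency, inverse-variance weighted across replicates) over the wild-type's.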
row,Variant,yeast fitness (ln)
1,G1A U2G G6U C46U C66A A70U,-0.234
2,C27U A43C C66A A70U C71U,-0.347
3,G1A U2C G6U C27U A43C C46U C66A A69G A70G C71U,-0.0612
4,G1A U2G G6A C27U C46U C66U A69G A70G,-0.272
5,G6A C27U A43C C46U C66U A69G A70G,-0.369
6,U2C A70U,-0.0103
7,U2G G6A C27U C46U C66A A70U,-0.134
8,U2G G6A C27U C46U C66A A70G,-0.16
9,G1A G6U C27U C66A A70G C71U,-0.531
10,C27U C66A A69G A70U C71U,-0.356
11,C27U A69G A70U C71U,-0.294
12,G6A C27U A43C C46U A69G,-0.166
13,C27U A43C C66U A69G A70G C71U,-0.318
14,U2G G6U C66U A70G C71U,-0.151
15,U2C G6U C46U A69G A70U,-0.086
16,U2G G6A C66U A70U,0.001
17,G1A C27U,-0.105
18,U2G G6U C27U A43C C46U C66U A70G C71U,-0.315
19,U2G G6U C27U A43C A69G A70G,-0.322
20,U2G G6U A43C C46U C66A A70G,-0.251
21,U2G A43C A69G A70U C71U,-0.382

row,Variant,yeast fitness (ln)
1,G6A A43C C46U C66U A69G A70G,-0.233
2,A43C A69G A70U C71U,-0.337
3,G1A U2G C71U,-0.218
4,U2G G6A C27U A43C C46U C66A A70U,-0.115
5,U2G G6A C27U A43C C66U A69G C71U,-0.35
6,G1A G6U C46U C66U A70U C71U,-0.298
7,U2G G6U C66U C71U,-0.203
8,G1A U2G G6A C46U A69G A70G,-0.251
9,G1A C27U A43C C66A A70U C71U,-0.423
10,U2G G6U C27U A43C C66A A69G A70U,-0.315
11,U2G G6A C27U A43C C46U A69G A70G C71U,-0.297
12,G1A U2G C66U A70U C71U,-0.486
13,G6U C27U A43C A70U,-0.309
14,G6U A43C C46U C66A A70G C71U,-0.227
15,G1A U2G G6U C27U A43C A70G C71U,-0.588
16,C27U C46U C66A A69G A70U,-0.104
17,G1A U2G G6U C66A C71U,-0.193
18,G1A U2G A43C C66U A69G C71U,-0.497
19,G6U A43C C66U A69G A70G,-0.333
20,G1A G6U C27U A43C C46U A69G C71U,-0.328
21,G1A U2G C27U A43C C46U C66U A70U C71U,-0.329

row,Variant,yeast fitness (ln)
1,A43C C66A C71U,-0.117
2,U2C G6U C27U A43C C46U C66A A70U C71U,-0.164
3,U2G G6U C66A,-0.0885
4,U2G G6U C27U A43C C46U C66U A69G A70U,-0.374
5,G1A U2G C27U A43C C46U A70U C71U,-0.0479
6,U2C C27U A43C C46U C66U A70U C71U,-0.324
7,A43C C66U C71U,-0.206
8,G1A U2G C46U A69G A70U,-0.238
9,U2C A43C C66A A69G A70G C71U,-0.168
10,G1A G6U A43C C66U A69G A70G C71U,-0.371
11,G1A U2G A43C C46U A69G,-0.0712
12,G6U C27U A43C C71U,-0.281
13,G1A C46U A70G,-0.226
14,G1A U2C G6A C27U C66U A70U C71U,-0.261
15,C27U C46U C66U,-0.0577
16,U2C G6U C66A A70G,-0.0114
17,U2C G6U A70U C71U,-0.102
18,U2G C27U C46U C66U A69G A70G,-0.187
19,U2G C27U A43C C66A A69G A70G C71U,-0.305
20,U2G C27U C46U C66U A69G A70U C71U,-0.376
21,U2C C27U C46U C66A A69G A70U,-0.114

row,Variant,yeast fitness (ln)
1,G1A U2C G6U C27U A70G,-0.186
2,U2G G6A C27U A43C,-0.0726
3,U2G G6A C27U C46U C66U A70U C71U,-0.158
4,G1A A69G A70G C71U,-0.0385
5,G6A C27U A43C C71U,-0.184
6,G1A G6U C46U C66U A69G C71U,-0.814
7,G6U C27U C46U C66A A70G,-0.04
8,U2C C27U A43C C46U C66A A70G C71U,-0.105
9,U2C G6U C27U C66A A69G A70U C71U,-0.525
10,G6U C27U C46U C66A A69G A70U,-0.196
11,G1A U2C G6U C27U A43C C46U,-0.0772
12,G1A C27U C66A A70U,-0.132
13,G1A U2G C27U C66U C71U,-0.244
14,U2C A69G A70U C71U,-0.199
15,G6U C27U C46U C66U A70U C71U,-0.336
16,G6U C27U C66U A70U C71U,-0.36
17,U2G G6U A43C C46U C66U A69G A70G C71U,-0.348
18,G1A G6U C27U C46U A69G A70U C71U,-0.431
19,U2G G6U C27U A43C C66A A69G A70G C71U,-0.371
20,U2C C46U C66A A70G,-0.0556
